Laboratory results from ChEMBL document CHEMBL3272179, “Synthetic metabolites of neurohypophyseal hormones. (Des-9-glycinamide)oxytocin and (des-9-glycinamide, des-8-leucine)oxytocin” (1976).
Active and inactive are the calls of the source. No cut-off for these calls is given here. Positions of bridges follow the written chain, without caps; N, C: chain ends. Residues, ends and D or L forms follow the SMILES beside them.

Columns and labels:
[1] = tested on: Gallus gallus; assay: Inhibition of oxytocin-induced vasodepressor activity in conscious chicken; format: functional, organism-based
How it was run: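 Analog and oxytocin injected simultaneously into conscious chickens (minimum three), procedure of Coon. Oxytocin held at 5×10^-11 mol while analog dose was raised stepwise to 5×10^-4 mol. Read-out was inhibition of the oxytocin vasodepressor response.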

[2] = tested on: Rattus norvegicus; assay: Pressor activity in atropinized and urethane-anesthetized rat at 1 mg; format: functional, organism-based
How it was run: (§1)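 Minimum of five atropinized, urethane-anesthetized male rats, following U.S. Pharmacopeia procedures. Tested for agonist and antagonist activity at single doses up to 1 mg. USP Posterior Pituitary Reference Standard used as reference.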

[3] = tested on: Rattus norvegicus; assay: Antidiuretic activity in inactin- and ethanol-anesthetized, hydrated Sprague-Dawley rat assessed as maximal depression of rate of urine flow; format: functional
How it was run: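 Six male Sprague-Dawley rats, anesthetized with Inactin and ethanol and hydrated. Method of Jeffers et al. as modified by Sawyer. The effective response was the maximal depression of urine flow rate. Four-point design or matches against USP Posterior Pituitary Reference Standard.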

[4] = Oxytocic activity in uterine horns of rat […]; format: functional
How it was run: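 Six isolated uterine horns from three rats in natural estrus, with estrus confirmed by vaginal smear on the assay morning. Holton method as modified by Munsick, in Mg2+-free van Dyke-Hastings bathing solution. Four-point design or matches against USP Posterior Pituitary Reference Standard.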

[5] = tested on: Anura; assay: Hydroosmotic activity in toad urinary bladder assessed as water transport; format: functional
How it was run: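 Water transport across toad urinary bladder measured by Bentley's method as modified by Eggena et al. At least five animals. Four-point design or matches against USP Posterior Pituitary Reference Standard.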

[6] = tested on: Gallus gallus; assay: Vasodepressor activity in conscious chicken; format: functional
How it was run: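 Conscious chickens, minimum three, procedure of Coon. Tested for agonist activity at up to 1 mg analog per injection. Four-point design or matches against USP Posterior Pituitary Reference Standard.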

[7] = tested on: Rattus norvegicus; assay: Pressor activity in atropinized and urethane-anesthetized rat; format: functional; how it was run: as §1

SMILES	inhibition [1]	Activity [2]	Activity [3] [U/mg]	Activity [4] [U/mg]	Activity [5] [×10⁻⁹ M]	Activity [6] [U/mg]	Activity [7] [U/mg]
CC[C@H](C)[C@@H]1NC(=O)[C@H](Cc2ccc(O)cc2)NC(=O)[C@@H](N)CSSC[C@@H](C(=O)N2CCC[C@H]2C(=O)N[C@@H](CC(C)C)C(=O)O)NC(=O)[C@H](CC(N)=O)NC(=O)[C@H](CCC(N)=O)NC1=O (H-CYIQNCPL-OH; disulfide 1-6)	Active	inactive	0.08	2.4	4		
CC[C@H](C)[C@@H]1NC(=O)[C@H](Cc2ccc(O)cc2)NC(=O)[C@@H](N)CSSC[C@@H](C(=O)N2CCC[C@H]2C(=O)O)NC(=O)[C@H](CC(N)=O)NC(=O)[C@H](CCC(N)=O)NC1=O (H-CYIQNCP-OH; disulfide 1-6)		inactive	0.06	2.7		0.1	
CC[C@H](C)[C@@H]1NC(=O)[C@H](Cc2ccc(O)cc2)NC(=O)[C@@H](N)CSSC[C@@H](C(=O)N2CCC[C@H]2C(=O)N[C@@H](CC(C)C)C(=O)NCC(N)=O)NC(=O)[C@H](CC(N)=O)NC(=O)[C@H](CCC(N)=O)NC1=O [OXYTOCIN]			2.1	546	2.3	507	3.1
